In brackets after ≈: the same amount, converted by molar mass.
How the values were obtained:
[1] = Cytotoxicity against human Hep2 cells assessed as cell survival at 0.5 ug/ml after 24 hrs by trypan blue exclusion test (reference value: 87 to 94%); format: cell-based, HEp-2; details: read-out: Survival
[2] = test system: Staphylococcus haemolyticus; assay: Antibacterial activity against Staphylococcus haemolyticus after 18 to 22 hrs by broth microdilution method; format: functional
In short: (§1)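 Broth microdilution per NCCLS in Mueller-Hinton II broth; isolates subcultured for purity. Compounds dissolved in DMSO, serial dilutions 256 to 0.5 µg/mL; inoculum 10^5/mL. Controls: organism without compound, medium only. Incubation 18 to 22 h at 35 °C. MIC is the lowest concentration giving complete growth inhibition, read by unaided eye.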

Proteus mirabilis = assay: Antibacterial activity against Proteus mirabilis after 18 to 22 hrs by broth microdilution method; format: functional; in short: as §1
Staphylococcus warneri = assay: Antibacterial activity against Staphylococcus warneri after 18 to 22 hrs by broth microdilution method; format: functional; in short: as §1
[3] = Cytotoxicity against human Hep2 cells assessed as cell survival at 5 ug/ml after 24 hrs by trypan blue exclusion test (reference value: 87 to 94%); format: cell-based, HEp-2; details: read-out: Survival
Staphylococcus aureus = assay: Antibacterial activity against Staphylococcus aureus after 18 to 22 hrs by broth microdilution method; format: functional; in short: as §1
Nakaseomyces glabratus = assay: Antifungal activity against Candida glabrata clinical isolate after 24 hrs by sabouraud dextrose broth based microdilution method; format: functional
In short: (§2)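 Clinical isolates identified by conventional methods and subcultured for purity. Broth microdilution per NCCLS in Sabouraud dextrose broth; compounds dissolved in DMSO and serially diluted; inoculum 10^3/mL. Controls: fungi without compound, medium only. Incubated 24 h at 37 °C. MIC is the lowest concentration with complete growth inhibition by unaided eye. Values are geometric means over isolates per species.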

[4] = Cytotoxicity against human Hep2 cells assessed as cell survival at 100 ug/ml after 24 hrs by trypan blue exclusion test (reference value: 87 to 94%); format: cell-based, HEp-2; details: read-out: Survival
Candida tropicalis = assay: Antifungal activity against Candida tropicalis clinical isolate after 24 hrs by sabouraud dextrose broth based microdilution method; format: functional; in short: as §2
[5] = Cytotoxicity against human Hep2 cells assessed as cell survival at 0.05 ug/ml after 24 hrs by trypan blue exclusion test (reference value: 87 to 94%); format: cell-based, HEp-2; details: read-out: Survival
Klebsiella oxytoca = assay: Antibacterial activity against Klebsiella oxytoca after 18 to 22 hrs by broth microdilution method; format: functional; in short: as §1
[6] = Cytotoxicity against human Hep2 cells assessed as cell survival after 24 hrs by trypan blue exclusion method; format: cell-based, HEp-2
In short: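 Hep2 cells grown in DMEM with 10% FBS and 1% streptomycin-penicillin at 37 °C, 5% CO2, used at 60-70% confluency. Seeded at 1 x 10^5/mL and exposed 24 h to five concentrations (0.05-100 µg/mL), DMSO ≤0.5%. Controls: medium alone, DMSO, 1 mM nitroprusside. Cells scraped, recovered 30 min, stained 1:1 with 0.4% Trypan blue, counted by two operators. Means of ≥3 independent experiments.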

Candida albicans = assay: Antifungal activity against Candida albicans clinical isolate after 24 hrs by sabouraud dextrose broth based microdilution method; format: functional; in short: as §2
Escherichia coli = assay: Antibacterial activity against Escherichia coli at after 18 to 22 hrs by broth microdilution method; format: functional; in short: as §1
Candida parapsilosis = assay: Antifungal activity against Candida parapsilosis clinical isolate after 24 hrs by sabouraud dextrose broth based microdilution method; format: functional; details: Lodderomyces parapsilosis; in short: as §2
[7] = Selectivity index, ratio of CC50 for human Hep2 cells to MIC for Candida glabrata; parameters: species or system HEp-2
In short: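 Ratio of CC50 from the 24 h Trypan blue assay on Hep2 cells to the MIC against C. glabrata from the 24 h, 37 °C Sabouraud broth microdilution.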

Enterobacter sp. = assay: Antibacterial activity against Enterobacter sp. after 18 to 22 hrs by broth microdilution method; format: functional; in short: as §1
Pichia kudriavzevii = assay: Antifungal activity against Candida krusei clinical isolate after 24 hrs by sabouraud dextrose broth based microdilution method; format: functional; in short: as §2
Enterococcus faecalis = assay: Antibacterial activity against […] faecalis after 18 to 22 hrs by broth microdilution method; format: functional; in short: as §1
[8] = Cytotoxicity against human Hep2 cells assessed as cell survival at 50 ug/ml after 24 hrs by trypan blue exclusion test (reference value: 87 to 94%); format: cell-based, HEp-2; details: read-out: Survival
[Candida] sake = Antifungal activity against Candida sake clinical isolate after 24 hrs by sabouraud dextrose broth based microdilution method; format: functional; details: Fermentozyma sake; in short: as §2

Row | SMILES | viability at 24 h, 0.5 ug/ml [1] [%] | MIC [2] [µg/mL] | MIC (Proteus mirabilis) [µg/mL] | MIC (Staphylococcus warneri) [µg/mL] | viability at 24 h, 5 ug/ml [3] [%] | MIC (Staphylococcus aureus) [µg/mL] | MIC (Nakaseomyces glabratus) [µg/mL] | viability at 24 h, 100 ug/ml [4] [%] | MIC (Candida tropicalis) [µg/mL] | viability at 24 h, 0.05 ug/ml [5] [%] | MIC (Klebsiella oxytoca) [µg/mL] | CC50 at 24 h [6] [µg/mL] | MIC (Candida albicans) [µg/mL] | MIC (Escherichia coli) [µg/mL] | MIC (Candida parapsilosis) [µg/mL] | MIC (Enterobacter sp.) [µg/mL] | MIC (Pichia kudriavzevii) [µg/mL] | MIC (Enterococcus faecalis) [µg/mL] | viability at 24 h, 50 ug/ml [8] [%] | MIC ([Candida] sake) [µg/mL] | other results
1 | C/C(CC(C)C)=N\N=C1/SCC(=O)N1CN1C(=O)c2ccccc2C1=O | 92.8 | > 256 | > 256 | > 256 | 90 | > 256 | 1 (≈ 2.68 µM) | 47 | 64 (≈ 172 µM) | 94 | > 256 | 99 (≈ 266 µM) | 2 (≈ 5.37 µM) | > 256 | 2 (≈ 5.37 µM) | > 256 | 2 (≈ 5.37 µM) | > 256 | 79 | 2 (≈ 5.37 µM) | Selectivity Index [7]: 99
2 | CC(C)=N/N=C1\SCC(=O)N1CN1C(=O)c2ccccc2C1=O | 73 | > 256 | > 256 | > 256 | 61 | > 256 | 1 (≈ 3.03 µM) | 0 | 1 (≈ 3.03 µM) | 86 | > 256 | 22 (≈ 66.6 µM) | 4 (≈ 12.1 µM) | > 256 | 2 (≈ 6.05 µM) | > 256 | 2 (≈ 6.05 µM) | > 256 | 0 | 2 (≈ 6.05 µM) | 
3 | C/C(CC(C)C)=N\N=C1/SCC(=O)N1Cc1ccc([N+](=O)[O-])cc1 | 92.5 | > 256 | > 256 | > 256 | 82 | > 256 | 1 (≈ 2.87 µM) | 0 | 32 (≈ 91.8 µM) | 93 | > 256 | 32 (≈ 91.8 µM) | 1 (≈ 2.87 µM) | > 256 | 2 (≈ 5.74 µM) | > 256 | 2 (≈ 5.74 µM) | > 256 | 0 | 4 (≈ 11.5 µM) | 
4 | CCCCC/C(C)=N/N=C1\SCC(=O)N1Cc1ccc([N+](=O)[O-])cc1 | 93.5 | > 256 | > 256 | > 256 | 87 | > 256 | 1 (≈ 2.76 µM) | 0 | 64 (≈ 177 µM) | 95.4 | > 256 | 35 (≈ 96.6 µM) | 4 (≈ 11 µM) | > 256 | 2 (≈ 5.52 µM) | > 256 | 2 (≈ 5.52 µM) | > 256 | 0 | 2 (≈ 5.52 µM) | 
5 | O=C1CS/C(=N\N=C2CCCC2)N1Cc1ccc([N+](=O)[O-])cc1 | 88 | > 256 | > 256 | > 256 | 51 | > 256 | 16 (≈ 48.1 µM) | 0 | 1 (≈ 3.01 µM) | 95 | > 256 | 28 (≈ 84.2 µM) | 2 (≈ 6.02 µM) | > 256 | 16 (≈ 48.1 µM) | > 256 | 8 (≈ 24.1 µM) | > 256 | 0 | 16 (≈ 48.1 µM) | 
6 | C/C(CC(C)C)=N\N=C1/SCC(=O)N1Cc1cccc2ccccc12 | 91 | > 256 | > 256 | > 256 | 87.5 | > 256 | 1 (≈ 2.83 µM) | 46 | 64 (≈ 181 µM) | 93.2 | > 256 | 95 (≈ 269 µM) | 4 (≈ 11.3 µM) | > 256 | 2 (≈ 5.66 µM) | > 256 | 2 (≈ 5.66 µM) | > 256 | 73.6 | 4 (≈ 11.3 µM) | Selectivity Index [7]: 95

Reference: ChEMBL document CHEMBL3739379, “Anti-Candida activity and cytotoxicity of a large library of new N-substituted-1,3-thiazolidin-4-one derivatives” (Eur J Med Chem, 2016)
